Screens deposited in PubChem by Johns Hopkins Ion Channel Center.
In the library only some 3.7% were active in any assay of this set; here they are far more common.
hERG protect: hERG (human) protection from proarrhythmic block; Q12809; CHO-hERG, FluxOR thallium flux, dofetilide IC70 present; activation (rescue from dofetilide block), less the hit threshold, % at 10 µM; 310,000 tested, 0.51% active;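 active = activation above the mean of controls blocked by dofetilide plus 5 SD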;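 also: thallium influx through hERG after potassium depolarization seen as dye fluorescence rise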
KCNK3 block: human KCNK3 channel inhibition, primary screen. O14649. CHO-KCNK3 thallium flux, FluxOR fluorescence; active compounds read low. B-score at 10 µM. 340,000 tested, 0.84% active;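 active = B-score under library mean minus 4 SD, starting fluorescence ratio at most library mean plus 5 SD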;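 also: more negative B-score means stronger inhibition of thallium flux through KCNK3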
Kir21 inh: inhibitors of mouse Kir2.1 inward-rectifier potassium channel | B-score at 10 µM | 310,000 tested, 0.85% active | AID 1672 | HEK293-Kir2.1, FluxOR thallium flux fluorescence; active compounds read low | P35561;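 active = fluorescence ratio B-score at or below minus 3 SD of library scores, with starting-brightness B-score within 2 SD, cut at about -4.2 in these data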;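 also: channel flux triggered by added potassium and thallium sulfate stimulus; B-score of peak minus minimum fluorescence over baseline after thallium stimulus; more negative B-score means stronger Kir2.1 block with less thallium influx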
KCNQ1 pot: human KCNQ1 channel potentiation or activation | CHO-K1 KCNQ1, thallium flux FluxOR fluorescence; active compounds read high | 310,000 tested, 0.35% active | P51787 | B-score at 10 µM;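 active = fluorescence ratio B-score, a plate-corrected score, at least three library SD, with initial intensity B-score within 5 SD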
Target sequence (P51787 whole entry, looked up): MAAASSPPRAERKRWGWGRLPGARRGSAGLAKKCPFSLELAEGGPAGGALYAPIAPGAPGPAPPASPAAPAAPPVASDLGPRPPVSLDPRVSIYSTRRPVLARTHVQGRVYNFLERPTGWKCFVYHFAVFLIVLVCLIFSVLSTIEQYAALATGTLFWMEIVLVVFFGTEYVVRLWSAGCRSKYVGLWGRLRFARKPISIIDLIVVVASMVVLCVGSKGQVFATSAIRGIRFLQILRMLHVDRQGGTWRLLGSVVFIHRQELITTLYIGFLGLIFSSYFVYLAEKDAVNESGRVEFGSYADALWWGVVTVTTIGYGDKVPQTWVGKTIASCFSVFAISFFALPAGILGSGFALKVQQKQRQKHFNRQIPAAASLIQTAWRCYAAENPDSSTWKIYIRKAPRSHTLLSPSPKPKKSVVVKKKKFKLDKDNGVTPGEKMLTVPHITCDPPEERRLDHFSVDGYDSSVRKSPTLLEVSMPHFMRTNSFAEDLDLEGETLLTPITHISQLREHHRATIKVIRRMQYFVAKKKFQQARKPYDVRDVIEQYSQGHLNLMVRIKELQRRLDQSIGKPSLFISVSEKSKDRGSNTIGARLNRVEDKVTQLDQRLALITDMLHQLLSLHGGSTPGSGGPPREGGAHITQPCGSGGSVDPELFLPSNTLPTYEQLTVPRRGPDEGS
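Assay system: stable KCNQ1 CHO-K1 line; medium: assay buffer, equal DMSO in all wells; timing: 90 min dye loading and 20 min compound exposure, both at room temperature; technique: kinetic FluxOR thallium fluorescence, 10-s 1-Hz baseline, 110-s post-stimulus read; read-out basis: B score of baseline-normalized fluorescence ratio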
KCNK9 block: blocks the human KCNK9 two-pore domain potassium channel | B-score at 10 µM | AID 488922 | 310,000 tested, 1.2% active | HEK293 KCNK9, FluxOR thallium flux fluorescence; active compounds read low;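 active = ratio B-score over 3 SD below the library mean, with starting fluorescence within 5 SD of its mean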;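 also: negative B-score means less thallium flux so channel inhibition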
KCNQ1 inh: human KCNQ1 channel inhibition; 310,000 tested, 1.3% active; P51787; B-score at 10 µM; CHO-K1 KCNQ1, FluxOR thallium flux fluorescence; active compounds read high; AID 2642;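 active = compounds whose thallium flux B-score, printed positive for inhibition, exceeds three library SD while starting fluorescence stays within three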;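 also: channel opened by potassium depolarization with thallium stimulus after 20 min compound exposure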
KCNQ1 block val: human KCNQ1 channel inhibition, validation assay. shares compounds with KCNQ1 inh. KCNQ1 cell line, FluxOR thallium flux fluorescence. inhibition, % at 10 µM. 1,600 tested, 93% active;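 active = primary screen active, with duplicate mean exceeding buffer control mean plus 3 SD of buffer wells, cut at about 28% in these data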;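 also: 0% = buffer control ratio and 100% = XE991 inhibitor control ratio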
CHO Tl flux: activity in parental CHO cells lacking KCNQ1. shares compounds with KCNQ1 inh. parental CHO-K1, FluxOR thallium flux fluorescence ratio; active compounds read low; zero means no signal rise above baseline. fluorescence ratio (Tl flux) at 10 µM. 1,600 tested, 21% active;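 active = mean of duplicate thallium-flux fluorescence ratios in parental host cells more than 5 SD below the buffer control mean, cut at about 0.38 in these data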;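 also: ratio is peak minus minimum fluorescence divided by baseline fluorescence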
KCNQ1 ephys val: confirmation of human KCNQ1 potassium channel inhibitors by electrophysiology | 490 tested, 20% active | KCNQ1-CHO cells, automated patch clamp current | shares compounds with KCNQ1 inh | calls only at 10 µM | AID 624120;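 active = KCNQ1 current drop exceeding 3 SD of negative control wells, seen in both duplicate runs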;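 also: steady state current during a 2 s step from -80 to +40 mV; negative values mean current inhibition and positive values mean potentiation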
KCNQ2 inh: rat KCNQ2 inhibition in KCNQ1 inhibitor specificity screen; 1,600 tested, 71% active; inhibition, % at 10 µM; KCNQ2 cells, FluxOR thallium flux fluorescence; shares compounds with KCNQ1 inh;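 active = mean percent inhibition of the KCNQ2 thallium signal more than 5 SD above the buffer-only control wells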;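 also: KCNQ2 expressed in CHO cells; 0% = buffer control wells and 100% = XE-991 inhibitor control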
KCNQ1-KCNE1 inh: KCNQ1 inhibitor that also blocks human KCNQ1/KCNE1 channel; inhibition, % at 10 µM; 1,600 tested, 77% active; KCNQ1/KCNE1 cells, FluxOR thallium flux fluorescence; shares compounds with KCNQ1 inh; AID 652147;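 active = mean percent inhibition of duplicate wells above the buffer-only control mean plus 3 SD of those controls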;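 also: 0% = buffer only wells and 100% = XE-991 inhibitor control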
Starred values were filed as active, the others as inactive; i = inactive; / = not tested or not shown; + = active, no number.

SMILES	hERG protect	KCNK3 block	Kir21 inh	KCNQ1 pot	KCNK9 block	KCNQ1 inh	KCNQ1 block val	CHO Tl flux	KCNQ1 ephys val	KCNQ2 inh	KCNQ1-KCNE1 inh
CCCCSc1ccc2nc(-c3ccc(C#N)cc3)cn2c1	-13	i	0.3	i	i	7*	104*	0.56	+	67%*	92%*
CCc1ccccc1N1CCN(S(=O)(=O)c2cc(OC)ccc2OC)CC1	-15	i	-0.19	i	i	6*	106*	0.43	+	95%*	142%*
O=C(OC1CCCC1)c1ccc(Cl)cc1Cl	/	i	/	/	/	/	/	/	/	/	/
CCOC(=O)N1CCN(C(=O)C2CCC(=O)N(CCCN3CCCC3=O)C2)CC1 (configuration not stated)	-8	i	0.22	i	i	i	/	/	/	/	/
CCOC(=O)C(C)On1c(-c2cccc(Cl)c2)nc2ccc([N+](=O)[O-])cc21 (configuration not stated)	-29	i	1.3	i	i	15*	154*	0.34*	/	131%*	+
CC1(C)O[C@@H]2[C@H](O1)[C@@H](COS(=O)(=O)O)O[C@H]2n1cc(Br)c(=O)[nH]c1=O	/	i	/	/	/	/	/	/	/	/	/
COc1cccc(CNC(=O)CCNC(=O)Cn2ccc3ccccc3c2=O)c1	-17	i	0.16	i	i	7*	0	0.56	/	i	i
Cc1ccc(C)c(S(=O)(=O)NCCCc2ccccc2)c1	-8	i	-0.39	i	i	7*	98*	0.49	i	i	i
Cc1cc(Cl)c(OCCCNCc2ccccc2)c(Br)c1	-23	i	-11	i	i	6*	37*	0.57	/	73%*	i
CCSc1nnc(-c2sc3nnc(-c4ccccc4)c(-c4ccccc4)c3c2N)o1	-27	i	-0.63	i	i	14*	+	0.14*	/	i	i
COC(=O)CN1C(c2ccccc2O)Nc2ccc(Br)cc2C1c1ccccc1 (configuration not stated)	-10	i	0.14	i	-6.6*	8*	98*	0.36*	/	86%*	132%*
CCCC(=O)Nc1ccc(Cl)c(NC(=O)C(C)(C)C)c1	-5	i	-0.1	i	i	i	/	/	/	/	/
COc1ccccc1N1CCN(C(=O)CSc2ncccc2-c2nc3ccccc3[nH]2)CC1	-16	i	0.39	i	i	i	/	/	/	/	/
COc1ccc(N(CC(=O)NC2CC3CCC2C3)S(=O)(=O)c2ccccc2)cc1Cl (configuration not stated)	-1	i	0.54	i	i	7*	114*	0.42	+	i	126%*
O/C=c1\ccc2cccc3nc(C(F)(F)F)nc1c23	-8	i	-5.5	i	-7.6*	19*	140*	0.31*	/	i	i
CN(C)/C=N/c1nc(-c2ccc3c(c2)OCO3)cs1	-4	i	-1.1	i	i	i	/	/	/	/	/
Cc1c(C(=O)Nc2nnc(C(F)(F)F)s2)oc2ccccc12	-11	i	0.51	i	i	7*	69*	0.54	/	i	i
NC(=O)C1(Nc2ccccc2)CCCC1	/	i	/	/	/	/	/	/	/	/	/
